Measured values as given in ChEMBL document CHEMBL3108721, “4,4'-Unsymmetrically substituted 3,3'-biphenyl alpha helical proteomimetics as potential coactivator binding inhibitors” (Bioorg Med Chem, 2014).

What was measured:
[1] = target: T1, Estrogen receptor (Homo sapiens) (UniProt P03372); test: Inhibition of ER-alpha (unknown origin) transcriptional activity expressed in ER-negative human SKBR3 cells coexpressing ERE assessed as increase in reporter gene activity at >50 uM after 40 hrs relative to control; type: cell-based; set-up: scale not given: the % may be the effect or the level left; settings: SK-BR-3
T1 sequence (whole entry): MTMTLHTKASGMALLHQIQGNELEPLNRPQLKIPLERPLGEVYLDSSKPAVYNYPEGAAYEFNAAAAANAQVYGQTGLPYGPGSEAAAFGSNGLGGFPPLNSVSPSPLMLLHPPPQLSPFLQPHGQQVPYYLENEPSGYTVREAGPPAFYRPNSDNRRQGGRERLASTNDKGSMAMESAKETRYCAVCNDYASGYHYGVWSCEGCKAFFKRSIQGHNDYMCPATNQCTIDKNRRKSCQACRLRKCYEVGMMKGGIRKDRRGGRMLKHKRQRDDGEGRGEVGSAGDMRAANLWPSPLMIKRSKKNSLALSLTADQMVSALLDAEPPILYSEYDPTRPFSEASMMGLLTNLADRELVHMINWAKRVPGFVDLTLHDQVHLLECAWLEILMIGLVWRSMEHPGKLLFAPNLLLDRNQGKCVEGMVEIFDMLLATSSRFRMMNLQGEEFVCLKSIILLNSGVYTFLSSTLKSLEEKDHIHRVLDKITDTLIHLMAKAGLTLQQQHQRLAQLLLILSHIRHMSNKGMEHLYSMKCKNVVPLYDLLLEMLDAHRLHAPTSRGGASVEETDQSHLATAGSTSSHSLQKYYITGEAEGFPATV
Method in brief: (§1)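 ER-negative SKBR3 cells cotransfected with 3xERE-TATA-luciferase, RST7-ERα and pCMV-β-gal for normalization. […] Scored as >50% decrease or increase at <20, 20–50 or >50 μM, or <20% change. 4-hydroxytamoxifen as antagonist control. Cell death above 50 μM flagged.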

[2] = Cytotoxicity against ER-negative human SKBR3 cells expressing ER-alpha coexpressing ERE assessed as cell death at >50 uM; type: cell-based; settings: sk-br-3; method in brief: as §1
[3] = target: T1, Estrogen receptor (Homo sapiens); test: Inhibition of ER-alpha (unknown origin) transcriptional activity expressed in ER-negative human SKBR3 cells coexpressing ERE assessed as change in reporter gene activity after 40 hrs in presence of estradiol relative to control; type: cell-based; set-up: concentration or dose not given beside the values; settings: SK-BR-3; method in brief: as §1
[4] = Cytotoxicity against ER-negative human SKBR3 cells expressing ER-alpha coexpressing ERE assessed as cell death at >50 uM in presence of estradiol; type: cell-based; settings: sk-br-3; method in brief: as §1
[5] = target: T1, Estrogen receptor (Homo sapiens); test: Competitive inhibition of ER-alpha (unknown origin)-GRIP1 interaction expressed in human HepG2 cells assessed as increase in reporter gene activity at >50 uM after 40 hrs relative to control; type: cell-based; set-up: scale not given: the % may be the effect or the level left
Method in brief: (§2)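 HepG2 cells transfected with VP16-ERα, Gal4-DBD-fused GRIP1 LxxLL2 peptide and 5xGal4Luc3 reporter. […] Scored as >50% decrease or increase at <20, 20–50 or >50 μM, or <20% change. 4-hydroxytamoxifen as antagonist control. Cell death and precipitation flagged.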

HepG2 [6] = test: Cytotoxicity against human HepG2 cells expressing ER-alpha coexpressing GRIP1 assessed as cell death at >50 uM; type: cell-based; method in brief: as §2
[7] = target: T1, Estrogen receptor (Homo sapiens); test: Competitive inhibition of ER-alpha (unknown origin)-GRIP1 interaction expressed in human HepG2 cells assessed as change in reporter gene activity after 40 hrs in presence of estradiol relative to control; type: cell-based; set-up: concentration or dose not given beside the values; method in brief: as §2
HepG2 [8] = test: Cytotoxicity against human HepG2 cells expressing ER-alpha coexpressing GRIP1 assessed as cell death at >50 uM in presence of estradiol; type: cell-based; method in brief: as §2
[9] = target: T1, Estrogen receptor (Homo sapiens); test: Inhibition of ER-alpha (unknown origin) transcriptional activity expressed in ER-negative human SKBR3 cells coexpressing ERE assessed as change in reporter gene activity after 40 hrs relative to control; type: cell-based; set-up: concentration or dose not given beside the values; settings: SK-BR-3; method in brief: as §1
[10] = target: T1, Estrogen receptor (Homo sapiens); test: Competitive inhibition of ER-alpha (unknown origin)-GRIP1 interaction expressed in human HepG2 cells assessed as decrease in reporter gene activity at >50 uM after 40 hrs relative to control; type: cell-based; set-up: scale not given: the % may be the effect or the level left; method in brief: as §2
[11] = target: T1, Estrogen receptor (Homo sapiens); test: Competitive inhibition of ER-alpha (unknown origin)-GRIP1 interaction expressed in human HepG2 cells assessed as decrease in reporter gene activity at 20 to 50 uM after 40 hrs relative to control; type: cell-based; set-up: scale not given: the % may be the effect or the level left; method in brief: as §2
[12] = target: T1, Estrogen receptor (Homo sapiens); test: Competitive inhibition of ER-alpha (unknown origin)-GRIP1 interaction expressed in human HepG2 cells assessed as decrease in reporter gene activity at 20 to 50 uM after 40 hrs in presence of estradiol relative to control; type: cell-based; set-up: scale not given: the % may be the effect or the level left; method in brief: as §2
[13] = target: T1, Estrogen receptor (Homo sapiens); test: Competitive inhibition of ER-alpha (unknown origin)-GRIP1 interaction expressed in human HepG2 cells assessed as change in reporter gene activity after 40 hrs relative to control; type: cell-based; set-up: concentration or dose not given beside the values; method in brief: as §2
[14] = target: T1, Estrogen receptor (Homo sapiens); test: Inhibition of ER-alpha (unknown origin) transcriptional activity expressed in ER-negative human SKBR3 cells coexpressing ERE assessed as increase in reporter gene activity at <20 uM after 40 hrs relative to control; type: cell-based; set-up: scale not given: the % may be the effect or the level left; settings: SK-BR-3; method in brief: as §1
[15] = target: T1, Estrogen receptor (Homo sapiens); test: Inhibition of ER-alpha (unknown origin) transcriptional activity expressed in ER-negative human SKBR3 cells coexpressing ERE assessed as decrease in reporter gene activity at <20 uM after 40 hrs relative to control; type: cell-based; set-up: scale not given: the % may be the effect or the level left; settings: SK-BR-3; method in brief: as §1
[16] = target: T1, Estrogen receptor (Homo sapiens); test: Inhibition of ER-alpha (unknown origin) transcriptional activity expressed in ER-negative human SKBR3 cells coexpressing ERE assessed as decrease in reporter gene activity at <20 uM after 40 hrs in presence of estradiol relative to control; type: cell-based; set-up: scale not given: the % may be the effect or the level left; settings: SK-BR-3; method in brief: as §1
[17] = target: T1, Estrogen receptor (Homo sapiens); test: Competitive inhibition of ER-alpha (unknown origin)-GRIP1 interaction expressed in human HepG2 cells assessed as decrease in reporter gene activity at <20 uM after 40 hrs relative to control; type: cell-based; set-up: scale not given: the % may be the effect or the level left; method in brief: as §2
[18] = target: T1, Estrogen receptor (Homo sapiens); test: Competitive inhibition of ER-alpha (unknown origin)-GRIP1 interaction expressed in human HepG2 cells assessed as decrease in reporter gene activity at <20 uM after 40 hrs in presence of estradiol relative to control; type: cell-based; set-up: scale not given: the % may be the effect or the level left; method in brief: as §2
Estrogen receptor [19] = target: T2, Estrogen receptor (Homo sapiens, UniProt P03372); test: Competitive inhibition of ER-alpha (unknown origin) ligand binding pocket expressed in ER-negative human SKBR3 cells coexpressing ERE using estradiol as substrate; type: cell-based, SK-BR-3
T2 sequence (P03372 whole entry): T1 sequence (whole entry)
Method in brief: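 SKBR3 (ER-negative breast cancer) cells were transfected with RST7–ERα, a 3xERE-TATA-luciferase reporter and a pCMV-β-gal normalization control. […] Cells were incubated 40 h, then luciferase reporter activity was read.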

[20] = target: T1, Estrogen receptor (Homo sapiens); test: Inhibition of ER-alpha (unknown origin) transcriptional activity expressed in ER-negative human SKBR3 cells coexpressing ERE assessed as increase in reporter gene activity at 20 to 50 uM after 40 hrs relative to control; type: cell-based; set-up: scale not given: the % may be the effect or the level left; settings: SK-BR-3; method in brief: as §1
Estrogen receptor [21] = target: T2, Estrogen receptor; test: Mixed-type inhibition of ER-alpha (unknown origin) expressed in ER-negative human SKBR3 cells coexpressing ERE using estradiol as substrate; type: cell-based, SK-BR-3
[22] = target: T1, Estrogen receptor (Homo sapiens); test: Competitive inhibition of ER-alpha (unknown origin)-GRIP1 interaction expressed in human HepG2 cells assessed as decrease in reporter gene activity at >50 uM after 40 hrs in presence of estradiol relative to control; type: cell-based; set-up: scale not given: the % may be the effect or the level left; method in brief: as §2

| Compound | Activity [1] [%] | Activity [3] [%] | Activity [5] [%] | Activity [7] [%] | Activity [13] [%] | Activity (HepG2 [6]) | Activity (HepG2 [8]) | other results |
| --- | --- | --- | --- | --- | --- | --- | --- | --- |
| CCOC(=O)COc1ccc(-c2ccc(OCCN(C)C)c(Cc3ccc4ccccc4c3)c2)cc1Cc1ccc2ccccc2c1 | > 50 | < 20 | > 50 | < 20 | – | Toxic | Toxic | Activity [2]: Toxic; Activity [4]: Toxic |
| CCCCCCCc1cc(-c2ccc(OCC(=O)OCC)cc2)ccc1O | > 50 | < 20 | > 50 | < 20 | – | Toxic | Toxic | – |
| CCOC(=O)COc1ccc(-c2ccc(O)c(Cc3ccc(-c4ccccc4)cc3)c2)cc1 | – | < 20 | – | – | – | – | – | Activity [9]: < 20%; Activity [11]: > 50%; Activity [12]: > 50% |
| CCOC(=O)COc1ccc(-c2ccc(O)cc2)cc1CC1CCCCC1 | – | < 20 | – | < 20 | < 20 | – | – | Activity [14]: > 50% |
| CCOC(=O)COc1ccc(-c2ccc(OCCN(C)C)cc2)cc1Cc1ccc2ccccc2c1 | – | – | – | – | – | Toxic | Toxic | Activity [15]: > 50%; Activity [16]: > 50%; Activity [17]: > 50%; Activity [18]: > 50%; IC50 (Estrogen receptor [19]): 3.2 µM |
| CCOC(=O)COc1ccc(-c2ccc(OCCN(C)C)cc2)cc1CC1CCCCC1 | – | – | – | – | – | – | – | Activity [15]: > 50%; Activity [16]: > 50%; Activity [17]: > 50%; Activity [18]: > 50%; IC50 (Estrogen receptor [21]): 12.7 µM |
| CCCCCCCc1cc(-c2ccc(OCC(=O)OCC)c(CCCCCCC)c2)ccc1OCCN(C)C | > 50 | < 20 | > 50 | < 20 | – | – | – | – |
| CCOC(=O)COc1ccc(-c2ccc(OCCN(C)C)c(CC3CCCCC3)c2)cc1CC1CCCCC1 | > 50 | < 20 | – | – | < 20 | – | – | Activity [2]: Toxic; Activity [4]: Toxic; Activity [22]: > 50% |

Second part, led by results:

| Activity [1] [%] | Activity [3] [%] | Activity [5] [%] | Activity [7] [%] | Activity [13] [%] | Compound | Activity (HepG2 [6]) | Activity (HepG2 [8]) | other results |
| --- | --- | --- | --- | --- | --- | --- | --- | --- |
| – | < 20 | – | < 20 | – | CCOC(=O)COc1ccc(-c2ccc(OCCN(C)C)cc2)cc1Cc1ccc(-c2ccccc2)cc1 | Toxic | Toxic | Activity [9]: < 20%; Activity [10]: > 50% |
| > 50 | < 20 | – | < 20 | < 20 | CCOC(=O)COc1ccc(-c2ccc(O)c(Cc3ccc4ccccc4c3)c2)cc1Cc1ccc2ccccc2c1 | – | – | – |
| – | < 20 | – | < 20 | < 20 | CCOC(=O)COc1ccc(-c2ccc(OCCN(C)C)c(Cc3ccc(-c4ccccc4)cc3)c2)cc1Cc1ccc(-c2ccccc2)cc1 | – | – | Activity [20]: > 50% |
| – | < 20 | > 50 | < 20 | – | CCOC(=O)COc1ccc(-c2ccc(O)c(Cc3ccc4ccccc4c3)c2)cc1 | Toxic | Toxic | Activity [20]: > 50% |
